In ChEMBL document CHEMBL4177742, “Synthesis and biological evaluation of 4β-(thiazol-2-yl)amino-4'-O-demethyl-4-deoxypodophyllotoxins as topoisomerase-II inhibitors” (Bioorg Med Chem Lett, 2018):
Activity calls are given as the source filed them. No cut-off for these calls is given here.

Columns and labels:
[1] = tested on: A549; test: Cytotoxicity against human A549 cells assessed as reduction in inhibition of cell growth incubated for 48 hrs by MTT assay; format: functional, cell-based; settings: A549, 48 h
[2] = tested on: HepG2; test: Cytotoxicity against human HepG2 cells assessed as reduction in inhibition of cell growth incubated for 48 hrs by MTT assay; format: functional, cell-based; settings: HepG2, 48 h
[3] = tested on: WI-38; test: Cytotoxicity against human WI38 cells assessed as reduction in inhibition of cell growth incubated for 48 hrs by MTT assay; format: cell-based; settings: WI-38, 48 h
[4] = tested on: HeLa; test: Cytotoxicity against human HeLa cells assessed as reduction in inhibition of cell growth incubated for 48 hrs by MTT assay; format: functional, cell-based
[5] = tested on: LoVo; test: Cytotoxicity against human LoVo cells assessed as reduction in inhibition of cell growth incubated for 48 hrs by MTT assay; format: functional, cell-based
[6] = tested on: A549; test: Induction of cell cycle arrest in human A549 cells assessed as increase in cyclin B1 protein level at 1 to 10 uM incubated for 12 hrs by Western blotting; format: functional, cell-based
Outline: (§1)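 For G2/M regulators, A549 cells were exposed 12 h to 1, 5 or 10 μM and analysed by western blotting for cyclin B1 and cdc2(p34).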

[7] = tested on: A549; test: Inhibition of topoisomerase 2alpha protein expression in human A549 cells at 1 to 10 uM incubated for 12 hrs by Western blotting; format: functional, cell-based
Outline: (§2)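 Topo-IIα and topo-IIβ expression was measured in A549 cells treated 12 h at 1, 5 and 10 μM, with etoposide (5 μM) as a reference treatment.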

[8] = tested on: A549; test: Induction of cell cycle arrest in human A549 cells assessed as increase in accumulation at G2/M phase at 1 to 5 uM incubated for 12 hrs by propidium iodide staining based FACS analysis
[9] = tested on: A549; test: Induction of DNA double stranded breaks in human A549 cells assessed as increase in ATM phosphorylation levels at 1 to 10 uM incubated for 12 hrs by Western blotting; format: functional, cell-based
Outline: (§3)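 A549 cells exposed for 12 h to 1, 5 or 10 μM alongside vehicle and etoposide (5 μM) as a reference. Lysates were probed by western blotting for phospho-H2AX (Ser-139, γH2AX), p73 and phospho-ATM.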

[10] = tested on: A549; test: Induction of DNA double stranded breaks in human A549 cells assessed as increase in gamma-H2Ax level at 1 to 5 uM incubated for 12 hrs by DAPI staining based immunofluorescence assay; format: functional, cell-based
Outline: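 A549 cells were treated 12 h with vehicle, 1 μM or 5 μM, then immunostained with anti-γH2AX antibody and counterstained with DAPI. Nuclear γH2AX foci were scored by immunofluorescence as a marker of DNA double-strand breaks.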

[11] = tested on: A549; test: Induction of DNA double stranded breaks in human A549 cells assessed as increase in gamma-H2Ax level at 1 to 10 uM incubated for 12 hrs by Western blotting; format: functional, cell-based; outline: as §3
[12] = tested on: A549; test: Inhibition of topoisomerase 2beta protein expression in human A549 cells at 1 to 10 uM incubated for 12 hrs by Western blotting; format: functional, cell-based; outline: as §2
[13] = tested on: A549; test: Induction of cell cycle arrest in human A549 cells assessed as increase in cdc2(p34) protein level at 1 to 10 uM incubated for 12 hrs by Western blotting; format: functional, cell-based; outline: as §1
[14] = tested on: A549; test: Induction of DNA double stranded breaks in human A549 cells assessed as increase in p73 protein levels at 1 to 10 uM incubated for 12 hrs by Western blotting; format: functional, cell-based; outline: as §3
[15] = target: DNA topoisomerase 2-alpha (Homo sapiens) (UniProt P11388); test: Inhibition of topoisomerase 2alpha in human A549 cells assessed as reduction in enzyme-mediated super coliling activity by measuring induction of pBR322 DNA relaxation at 100 uM incubated for 12 hrs by ethidium bromide staining based agarose gel electrophoresis method; format: cell-based
Chain of DNA topoisomerase 2-alpha (Homo sapiens) (P11388 whole entry): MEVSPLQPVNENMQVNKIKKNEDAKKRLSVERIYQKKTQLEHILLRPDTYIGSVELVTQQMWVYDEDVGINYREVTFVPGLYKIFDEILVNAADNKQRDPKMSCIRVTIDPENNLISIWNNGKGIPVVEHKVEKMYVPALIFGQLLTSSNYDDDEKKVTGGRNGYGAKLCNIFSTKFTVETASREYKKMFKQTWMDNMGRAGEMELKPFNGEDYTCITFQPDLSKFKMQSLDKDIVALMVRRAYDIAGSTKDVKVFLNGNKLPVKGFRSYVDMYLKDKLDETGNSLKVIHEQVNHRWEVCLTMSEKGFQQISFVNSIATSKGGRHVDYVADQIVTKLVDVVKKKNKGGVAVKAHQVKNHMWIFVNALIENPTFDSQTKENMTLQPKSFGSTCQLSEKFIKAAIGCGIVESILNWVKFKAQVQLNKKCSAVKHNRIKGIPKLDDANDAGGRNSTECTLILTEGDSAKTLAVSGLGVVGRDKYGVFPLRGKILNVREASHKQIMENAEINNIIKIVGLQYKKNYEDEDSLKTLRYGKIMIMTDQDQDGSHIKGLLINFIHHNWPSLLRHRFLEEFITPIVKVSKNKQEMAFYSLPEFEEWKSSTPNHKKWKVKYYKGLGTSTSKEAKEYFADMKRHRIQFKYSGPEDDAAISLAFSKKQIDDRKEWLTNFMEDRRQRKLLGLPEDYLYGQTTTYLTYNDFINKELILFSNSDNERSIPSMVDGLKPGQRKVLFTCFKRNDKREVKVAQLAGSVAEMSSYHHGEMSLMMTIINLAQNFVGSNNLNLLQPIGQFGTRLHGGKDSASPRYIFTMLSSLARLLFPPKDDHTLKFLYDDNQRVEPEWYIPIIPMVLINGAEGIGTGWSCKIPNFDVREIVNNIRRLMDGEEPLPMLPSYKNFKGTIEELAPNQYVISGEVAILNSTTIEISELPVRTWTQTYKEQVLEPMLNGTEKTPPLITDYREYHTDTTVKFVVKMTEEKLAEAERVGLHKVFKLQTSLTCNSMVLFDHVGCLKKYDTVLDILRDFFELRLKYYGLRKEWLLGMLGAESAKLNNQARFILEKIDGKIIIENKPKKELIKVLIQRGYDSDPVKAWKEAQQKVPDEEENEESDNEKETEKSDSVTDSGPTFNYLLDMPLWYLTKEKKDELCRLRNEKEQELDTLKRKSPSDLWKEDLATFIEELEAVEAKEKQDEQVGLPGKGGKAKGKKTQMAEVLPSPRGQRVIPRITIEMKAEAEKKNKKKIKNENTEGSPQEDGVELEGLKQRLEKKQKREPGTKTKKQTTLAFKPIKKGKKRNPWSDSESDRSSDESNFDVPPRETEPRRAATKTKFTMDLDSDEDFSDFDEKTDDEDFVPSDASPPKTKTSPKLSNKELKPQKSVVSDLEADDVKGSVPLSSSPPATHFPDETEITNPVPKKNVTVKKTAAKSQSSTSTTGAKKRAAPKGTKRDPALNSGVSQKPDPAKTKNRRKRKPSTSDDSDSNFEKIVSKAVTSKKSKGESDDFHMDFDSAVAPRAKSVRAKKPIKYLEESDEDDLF

[16] = tested on: A549; test: Induction of cell cycle arrest in human A549 cells assessed as reduction in accumulation at G1 phase at 1 to 5 uM incubated for 12 hrs by propidium iodide staining based FACS analysis

inhibition [15]	SMILES	IC50 [1] [µM]	IC50 [2] [µM]	IC50 [3] [µM]	IC50 [4] [µM]	IC50 [5] [µM]	Activity [6]	inhibition [7]	Activity [8]	Activity [9]	Activity [10]	Activity [11]	inhibition [12]	Activity [13]	Activity [14]	Activity [16]
	CCOC(=O)Cc1csc(N[C@@H]2c3cc4c(cc3[C@@H](c3cc(OC)c(O)c(OC)c3)[C@H]3C(=O)OC[C@@H]32)OCO4)n1	9.3	0.12	44.4	12.5	7										
Active	COc1cc([C@@H]2c3cc4c(cc3[C@@H](Nc3nc(CC(=O)N5CCN(C6CCCC6)CC5)cs3)[C@H]3COC(=O)[C@H]23)OCO4)cc(OC)c1O	1.3	8.5	66.7	4.4	9.2	Dose-dependent effect	Dose-dependent effect	Dose-dependent effect	Dose-dependent effect	Active	Dose-dependent effect	Dose-dependent effect	Dose-dependent effect	Dose-dependent effect	Dose-dependent effect
	COc1cc([C@@H]2c3cc4c(cc3[C@@H](Nc3nc(CC(=O)N5CCOCC5)cs3)[C@H]3COC(=O)[C@H]23)OCO4)cc(OC)c1O	18.7	15.1	33.5	14.8	37.2										
	COc1cc([C@@H]2c3cc4c(cc3[C@@H](O[C@@H]3O[C@@H]5CO[C@@H](C)O[C@H]5[C@H](O)[C@H]3O)[C@H]3COC(=O)[C@H]23)OCO4)cc(OC)c1O [ETOPOSIDE]	9.1	9.2	25.7	11.2	18.7										
	COc1cc([C@@H]2c3cc4c(cc3[C@@H](Nc3nc(CC(=O)NC5CC5)cs3)[C@H]3COC(=O)[C@H]23)OCO4)cc(OC)c1O	11.1	10.2	56	17.2	19.1										
Active	CCOC(=O)c1csc(N[C@@H]2c3cc4c(cc3[C@@H](c3cc(OC)c(O)c(OC)c3)[C@H]3C(=O)OC[C@@H]32)OCO4)n1	0.16	0.13	55.3	5.6	5	Dose-dependent effect	Dose-dependent effect	Dose-dependent effect	Dose-dependent effect	Active	Dose-dependent effect	Dose-dependent effect	Dose-dependent effect	Dose-dependent effect	Dose-dependent effect
	COc1cc([C@@H]2c3cc4c(cc3[C@@H](Nc3nc(CC(=O)NC5CCCC5)cs3)[C@H]3COC(=O)[C@H]23)OCO4)cc(OC)c1O	9.1	19.1	29	14.1	21										
	COc1cc([C@@H]2c3cc4c(cc3[C@@H](Nc3nc(CC(=O)O)cs3)[C@H]3COC(=O)[C@H]23)OCO4)cc(OC)c1O	8.3	9.3	42.5	8.7	10.3										
	COc1cc([C@@H]2c3cc4c(cc3[C@@H](Nc3nc(CC(=O)N5CCN(C)CC5)cs3)[C@H]3COC(=O)[C@H]23)OCO4)cc(OC)c1O	22.3	18.7	28.1	16.5	27.4										
	COc1cc([C@@H]2c3cc4c(cc3[C@@H](Nc3nc(CC(=O)NC5CCCCC5)cs3)[C@H]3COC(=O)[C@H]23)OCO4)cc(OC)c1O	9.4	16.3	77.8	10.7	19.1										
